Source: PubChem
PG9 binder: small molecules binding HIV-1 gp120 antibody PG9; actives 0.43% (n = 360,000); inhibition, % at 6.7 µM; TR-FRET gp120-PG9 antibody binding; in the data active = inhibition above about 8.5%
NR1D1 modulator: modulators of human Rev-erb alpha DNA binding; P20393; Rev-erbα–FITC-DNA binding, fluorescence polarization, 90 min; activity, % at 10 µM; actives 0.79% (n = 370,000); AID 1259318;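 active = activity above about 14%, limit read from the data; passing the limit was not always enough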
NR2E3 ag-1: activates human photoreceptor nuclear receptor NR2E3. Q9Y5X4. GST-NR2E3/biotin-RetCOR TR-FRET, 1536-well. inhibition of corepressor binding, % at 4.78 µM. actives 0.12% (n = 320,000). AID 2300;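 active = percent inhibition above the cutoff of mean plus 3 SD of all tested compounds, set per screening campaign, cut at about 20% in these data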
Target sequence (Q9Y5X4 whole entry, looked up): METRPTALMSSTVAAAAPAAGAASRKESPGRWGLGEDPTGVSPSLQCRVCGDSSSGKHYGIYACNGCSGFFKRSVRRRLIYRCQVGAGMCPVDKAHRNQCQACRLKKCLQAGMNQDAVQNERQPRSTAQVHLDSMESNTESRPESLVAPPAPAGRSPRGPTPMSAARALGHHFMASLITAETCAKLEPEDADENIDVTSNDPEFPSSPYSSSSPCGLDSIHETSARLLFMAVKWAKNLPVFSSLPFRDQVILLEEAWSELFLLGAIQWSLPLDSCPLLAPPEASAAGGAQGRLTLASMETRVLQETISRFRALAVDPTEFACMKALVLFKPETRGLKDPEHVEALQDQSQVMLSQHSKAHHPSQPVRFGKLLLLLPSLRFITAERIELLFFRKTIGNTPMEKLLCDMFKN
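System: GST-tagged NR2E3 plus biotinylated RetCOR corepressor; Buffer or medium: pH 7.5 Tris-based buffer; Probe or stimulus: RetCOR corepressor, biotinylated, 7 nM; Doses: compound at 4.8 µM, single dose; Schedule: 5 h incubation at 4 °C; Technique: time-resolved FRET; Evaluation: percent inhibition of TR-FRET ratio; Replication: one well per compound, singlicate testing.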
rCAG binder: molecules binding r(CAG) RNA repeats; r(CAG) RNA repeat, TO-PRO-1 dye displacement fluorescence; inhibition, % at 3 µM; actives 1.3% (n = 370,000);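 active = inhibition above the plate cutoff, the mean of all test compounds on that plate plus 3 SD, cut at about 35% in these data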;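 also: higher means more dye released from RNA so lower well fluorescence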
NR2E3 ag-2: activates human NR2E3 receptor; CHO-S Gal4-NCOR/VP16-NR2E3 two-hybrid, luciferase; inhibition of corepressor binding, % at 3.98 µM; actives 0.35% (n = 360,000); AID 602229;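 active = inhibition above the mean of all tested compounds plus 3 SD, cut at about 70% in these data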;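 also: higher means lower luciferase signal from less NR2E3 corepressor binding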
NR2E3 ag confirm: confirmation of human NR2E3 agonists. shares compounds with NR2E3 ag-2. CHO-S mammalian two-hybrid NR2E3-NCOR, luciferase luminescence. inhibition, % at 3.98 µM. actives 51% (n = 2,300);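 active = average inhibition above a cutoff equal to the mean inhibition of all tested compounds plus one SD, cut at about 70% in these data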
GAL4-VP16 luc: GAL4-VP16 reporter inhibition in NR2E3 agonist counterscreen; inhibition, % at 3.98 µM; CHO-S GAL4-VP16 luciferase reporter, luminescence; actives 29% (n = 2,300); shares compounds with NR2E3 ag-2;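 active = mean inhibition above a cutoff equal to the average over all tested compounds plus one standard deviation, cut at about 70% in these data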;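 also: luciferase from a UAS reporter driven by GAL4-VP16 transactivation; higher means less reporter light so more repression of VP16 activity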
Large screens that a line does not name were inactive (follow-up assays come after a bar, where shown). Only some compounds are listed: those with a hit (about 2.6% of all), similar ones and a draw of the others.

O=[N+]([O-])c1ccc(Oc2ccc(S(=O)(=O)Nc3ccccc3)cc2)cc1	none (no result: PG9 binder, NR1D1 modulator, rCAG binder) | NR2E3 ag confirm 99 | GAL4-VP16 luc 79
COc1ccc([C@@H]2CC=C(C(=O)O)[C@H](c3ccc(F)cc3)N2S(=O)(=O)c2ccc(C)cc2)cc1OC	none
CC1CCCN(c2c([N+](=O)[O-])cc(C(=O)O)cc2[N+](=O)[O-])C1 (stereo not given)	none
CC(=O)Nc1ccc(C(=O)CSc2nnc(-c3ccccc3F)n2CCc2ccccc2)cc1	none (no result: NR2E3 ag-1)
Cc1noc(C)c1CSCC(=O)Nc1cc(C(F)(F)F)ccc1N1CCOCC1	none
O=C(CCCN1C(=O)/C(=C/c2ccc3c(c2)OCO3)SC1=S)Nc1ccc(C(=O)O)cc1	none | NR2E3 ag confirm inactive | GAL4-VP16 luc inactive
COc1ccc(OC)c(Nc2ncnc3sccc23)c1	none
COc1cccc(CNC(=O)[C@H]2CCCN2C(=O)[C@H]2CCCN2C(=O)c2ccc(OC(F)(F)F)cc2)c1	none (no result: NR2E3 ag-1, NR2E3 ag-2)
COc1ccc(CCNc2ncnc3sc(C)cc23)cc1OC	NR2E3 ag-2 88 (no result: NR2E3 ag-1) | NR2E3 ag confirm 99 | GAL4-VP16 luc 92
Clc1cc2cccnc2c2ncccc12	NR2E3 ag-2 83 | NR2E3 ag confirm 95 | GAL4-VP16 luc inactive
C/C(CC(C)(C)C1CCCCC1)=N\NC(N)=S	NR2E3 ag-2 81 | NR2E3 ag confirm inactive | GAL4-VP16 luc inactive
COC(=O)[C@]12C[C@H](CC(=O)NCc3cccc4ccccc34)C(=O)N(CCC3=CCCCC3)C1=C[C@H](COCc1ccccc1)O[C@@H]2C	none (no result: NR2E3 ag-1, NR2E3 ag-2)
COc1ccc(NC(=O)c2ccc3c(c2)S(=O)(=O)N=C2CCCCCN23)cc1S(N)(=O)=O	none (no result: NR2E3 ag-1)
Cn1c(=O)c2[nH]c(COc3ccc(C(C)(C)C)cc3)nc2n(C)c1=O	none (no result: PG9 binder, NR1D1 modulator, rCAG binder) | NR2E3 ag confirm 87 | GAL4-VP16 luc 72
CCCCOC(=O)c1[nH]c2c(c1C)C(=O)CC(c1cc(OC)c(OC)c(OC)c1)C2 (stereo not given)	NR2E3 ag-2 89 | NR2E3 ag confirm 84 | GAL4-VP16 luc inactive
OC1(c2cccc(C(F)(F)F)c2)CCN(c2ncnc3c2[nH]c2ccc(F)cc23)CC1	NR2E3 ag-2 71 (no result: NR2E3 ag-1) | NR2E3 ag confirm 91 | GAL4-VP16 luc inactive
CCN(CC)CCCNC(=O)CC1Oc2ccccc2NC1=O (stereo not given)	none (no result: PG9 binder, NR2E3 ag-1, NR2E3 ag-2)
COc1cc(CC2COC(=O)C2Cc2ccc(O)c(OC)c2)ccc1O (stereo not given)	none (no result: NR2E3 ag-1, NR2E3 ag-2)
COCCNC(=S)Nc1ccc(S(=O)(=O)Nc2cnc3ccccc3n2)cc1	none
CC1CCc2c(sc(NC(=O)c3ccco3)c2C(=O)O)C1 (stereo not given)	none
CCOC(=O)C1CCN(C(=O)c2cccc(S(=O)(=O)N3CCCc4ccccc43)c2)CC1	none (no result: NR2E3 ag-1)
Cc1ncc(NS(=O)(=O)c2ccc(N)cc2)nc1C	none (no result: NR2E3 ag-1)
O=C(NCC1CCCO1)C1CC(c2ccc(Cl)c(Cl)c2)=NO1 (stereo not given)	none | NR2E3 ag confirm inactive | GAL4-VP16 luc inactive
CN(Cc1ccccc1)C(=O)Cn1c(=O)oc2cc(S(=O)(=O)NCc3ccccc3)ccc21	none | NR2E3 ag confirm inactive | GAL4-VP16 luc inactive
COc1ccc(NC(=O)/C(Cl)=C(/Cl)S(=O)Cc2ccccc2)cn1 (stereo not given)	NR2E3 ag-2 90 | NR2E3 ag confirm 95 | GAL4-VP16 luc inactive
O=C(CCc1c[nH]c2ccccc12)Nc1ccc(Nc2cccnc2)cc1	none (no result: NR2E3 ag-1, NR2E3 ag-2)
COc1cc(C[C@@H]2C(=O)OC[C@H]2Cc2ccc(OC)c(OC)c2)ccc1O	NR2E3 ag-2 87 | NR2E3 ag confirm 95 | GAL4-VP16 luc 81
COc1ccc(CC(=O)NCC2CCN(C(=O)C(=O)c3cc4ccccc4o3)CC2)cc1	none (no result: NR2E3 ag-1, NR2E3 ag-2)
CCOC(=O)c1c(-c2cccs2)csc1NC(=O)COC(=O)c1c(C)noc1C	none
CC1CCCN(C(=O)Nc2ccc([N+](=O)[O-])cc2)C1 (stereo not given)	none (no result: NR2E3 ag-1, NR2E3 ag-2)
O=C(CCCN1C(=O)S/C(=C\C=C\c2ccccc2)C1=O)Nc1ccc(O)cc1	none | NR2E3 ag confirm inactive | GAL4-VP16 luc inactive
